Measurements: ChEMBL document CHEMBL1158358, “Synthesis, antimicrobial and cytotoxic activities of some 5-arylidene-4-thioxo-thiazolidine-2-ones” (Eur J Med Chem, 2009)
≈ marks a conversion by molar mass, not a printed value.

Tests used:
Format in all cases: functional
Staphylococcus aureus [1] = assay: Antimicrobial activity against multidrug-resistant Staphylococcus aureus H.C. 20981 isolate after 20 hrs by twofold serial dilution technique; details: H.C. 20981, 20 h
Outline: (§1)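 Twofold serial dilution MIC in agar plates against Gram-positive strains and multidrug-resistant clinical isolates. Inoculum applied was 10⁵ CFU/plate. Plates with culture medium plus DMSO served as negative control. MIC was read after incubation at 35 °C for 20 h.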

Staphylococcus aureus [2] = assay: Antimicrobial activity against Staphylococcus aureus UFPEDA 01 after 20 hrs by twofold serial dilution technique; details: UFPEDA 01, 20 h; outline: as §1
Staphylococcus [3] = assay: Antimicrobial activity against coagulase-negative Staphylococcus H.A.M. 338 isolate after 20 hrs by twofold serial dilution technique; details: H.A.M. 338, 20 h
Outline: (§2)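 MIC was determined by twofold serial dilution. Bacteria were tested in plates at 10⁵ CFU/plate and read after 20 h. C. albicans was tested in tubes at 10³ CFU/tube and read after 48 h. All incubations were at 35 °C. Medium plus DMSO served as the negative control.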

Enterococcus faecalis [4] = assay: Antimicrobial activity against Enterococcus faecalis UFPEDA 138 after 20 hrs by twofold serial dilution technique; details: UFPEDA 138, 20 h; outline: as §2
Bacillus subtilis [5] = assay: Antimicrobial activity against Bacillus subtilis UFPEDA 16 after 20 hrs by twofold serial dilution technique; details: UFPEDA 16, 20 h; outline: as §2
Enterococcus faecalis [6] = assay: Antimicrobial activity against multidrug-resistant Enterococcus faecalis H.C. 24708 isolate after 20 hrs by twofold serial dilution technique; details: H.C. 24708, 20 h; outline: as §1
Enterococcus faecalis [7] = assay: Antimicrobial activity against multidrug-resistant Enterococcus faecalis H.C. 21944 isolate after 20 hrs by twofold serial dilution technique; details: H.C. 21944, 20 h; outline: as §1
Micrococcus luteus [8] = assay: Antimicrobial activity against Micrococcus luteus UFPEDA 06 after 20 hrs by twofold serial dilution technique; details: UFPEDA 06, 20 h; outline: as §2
Staphylococcus aureus [9] = assay: Antimicrobial activity against multidrug-resistant Staphylococcus aureus H.C. 20794 isolate after 20 hrs by twofold serial dilution technique; details: H.C. 20794, 20 h; outline: as §1
Staphylococcus aureus [10] = assay: Antimicrobial activity against multidrug-resistant Staphylococcus aureus H.C. 20489 isolate after 20 hrs by twofold serial dilution technique; details: H.C. 20489, 20 h; outline: as §1
Staphylococcus [11] = assay: Antimicrobial activity against coagulase-negative Staphylococcus H.A.M. 278 isolate after 20 hrs by twofold serial dilution technique; details: H.A.M. 278, 20 h; outline: as §2
[12] = test system: Mycolicibacterium smegmatis; assay: Antimicrobial activity against Mycobacterium smegmatis UFPEDA 71 after 20 hrs by twofold serial dilution technique; details: UFPEDA 71, 20 h; outline: as §2
Enterococcus faecalis [13] = assay: Antimicrobial activity against multidrug-resistant Enterococcus faecalis H.C. 24962 isolate after 20 hrs by twofold serial dilution technique; details: H.C. 24962, 20 h; outline: as §1
Enterococcus faecalis [14] = assay: Antimicrobial activity against multidrug-resistant Enterococcus faecalis H.C. 21752 isolate after 20 hrs by twofold serial dilution technique; details: H.C. 21752, 20 h; outline: as §1
Staphylococcus aureus [15] = assay: Antimicrobial activity against multidrug-resistant Staphylococcus aureus H.C. 21036 isolate after 20 hrs by twofold serial dilution technique; details: H.C. 21036, 20 h; outline: as §1
Staphylococcus aureus [16] = assay: Antimicrobial activity against multidrug-resistant Staphylococcus aureus H.C. 21141 isolate after 20 hrs by twofold serial dilution technique; details: H.C. 21141, 20 h; outline: as §1
Staphylococcus aureus [17] = assay: Antimicrobial activity against multidrug-resistant Staphylococcus aureus H.C. 20905 isolate after 20 hrs by twofold serial dilution technique; details: H.C. 20905, 20 h; outline: as §1
Candida albicans [18] = assay: Antimicrobial activity against Candida albicans UFPEDA 1007 at 300 ug/disk after 48 hrs by disk diffusion method; details: UFPEDA 1007, 48 h, read-out: IZ
Outline: (§3)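 Preliminary screen by disk diffusion. Paper disks (6 mm) holding 300 µg of compound were placed on agar plates inoculated with a standardized microbial suspension. DMSO-only disks served as negative controls. A mean inhibition zone below 7 mm was scored as no sensitivity. Values are means, n = 3.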

Candida albicans [19] = assay: Antimicrobial activity against Candida albicans UFPEDA 1007 after 48 hrs by twofold serial dilution technique; details: UFPEDA 1007, 48 h; outline: as §2
Staphylococcus aureus [20] = assay: Antimicrobial activity against Staphylococcus aureus UFPEDA 01 at 300 ug/disk after 24 hrs by disk diffusion method; details: UFPEDA 01, 24 h, read-out: IZ; outline: as §3
[21] = test system: Mycolicibacterium smegmatis; assay: Antimicrobial activity against Mycobacterium smegmatis UFPEDA 71 at 300 ug/disk after 24 hrs by disk diffusion method; details: UFPEDA 71, 24 h, read-out: IZ; outline: as §3
Pseudomonas aeruginosa = assay: Antimicrobial activity against Pseudomonas aeruginosa UFPEDA 39 at 300 ug/disk after 24 hrs by disk diffusion method; details: UFPEDA 39, 24 h, read-out: IZ; outline: as §3
Serratia marcescens = assay: Antimicrobial activity against Serratia marcescens UFPEDA 398 at 300 ug/disk after 24 hrs by disk diffusion method; details: UFPEDA 398, 24 h, read-out: IZ; outline: as §3
Micrococcus luteus [22] = assay: Antimicrobial activity against Micrococcus luteus UFPEDA 06 at 300 ug/disk after 24 hrs by disk diffusion method; details: UFPEDA 06, 24 h, read-out: IZ; outline: as §3
Bacillus subtilis [23] = assay: Antimicrobial activity against Bacillus subtilis UFPEDA 16 at 300 ug/disk after 24 hrs by disk diffusion method; details: UFPEDA 16, 24 h, read-out: IZ; outline: as §3
Escherichia coli = assay: Antimicrobial activity against Escherichia coli UFPEDA 224 at 300 ug/disk after 24 hrs by disk diffusion method; details: UFPEDA 224, 24 h, read-out: IZ; outline: as §3
Enterococcus faecalis [24] = assay: Antimicrobial activity against Enterococcus faecalis UFPEDA 138 at 300 ug/disk after 24 hrs by disk diffusion method; details: UFPEDA 138, 24 h, read-out: IZ; outline: as §3
HEp-2 [25] = assay: Cytotoxicity against human Hep2 cells at 10 ug/mL after 72 hrs by MTT assay; details: HEp-2, 72 h, read-out: GI
Outline: (§4)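 MTT antiproliferative assay. Cells were diluted to 10⁵ cells/mL in 96-well plates and preincubated for 24 h at 37 °C in humid 5% CO₂. Compounds or vincristine (reference) were then added. Formazan was dissolved and OD read at 540 nm, compared with medium-only control cells. Run in triplicate.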

NCI-H292 [26] = assay: Cytotoxicity against human NCI-H292 cells at 5 ug/mL after 72 hrs by MTT assay; details: NCI-H292, 72 h, read-out: GI; outline: as §4
NCI-H292 [27] = assay: Cytotoxicity against human NCI-H292 cells at 10 ug/mL after 72 hrs by MTT assay; details: NCI-H292, 72 h, read-out: GI; outline: as §4
NCI-H292 [28] = assay: Cytotoxicity against human NCI-H292 cells at 1.25 ug/mL after 72 hrs by MTT assay; details: NCI-H292, 72 h, read-out: GI; outline: as §4
HEp-2 [29] = assay: Cytotoxicity against human Hep2 cells at 5 ug/mL after 72 hrs by MTT assay; details: HEp-2, 72 h, read-out: GI; outline: as §4
NCI-H292 [30] = assay: Cytotoxicity against human NCI-H292 cells at 2.5 ug/mL after 72 hrs by MTT assay; details: NCI-H292, 72 h, read-out: GI; outline: as §4
HEp-2 [31] = assay: Cytotoxicity against human Hep2 cells at 1.25 ug/mL after 72 hrs by MTT assay; details: HEp-2, 72 h, read-out: GI; outline: as §4

Row | SMILES | MIC (Staphylococcus aureus [1]) [µg/mL] | MIC (Staphylococcus aureus [2]) [µg/mL] | MIC (Staphylococcus [3]) [µg/mL] | MIC (Enterococcus faecalis [4]) [µg/mL] | MIC (Bacillus subtilis [5]) [µg/mL] | MIC (Enterococcus faecalis [6]) [µg/mL] | MIC (Enterococcus faecalis [7]) [µg/mL] | MIC (Micrococcus luteus [8]) [µg/mL] | MIC (Staphylococcus aureus [9]) [µg/mL] | MIC (Staphylococcus aureus [10]) [µg/mL] | MIC (Staphylococcus [11]) [µg/mL] | MIC [12] [µg/mL] | MIC (Enterococcus faecalis [13]) [µg/mL] | MIC (Enterococcus faecalis [14]) [µg/mL] | MIC (Staphylococcus aureus [15]) [µg/mL] | MIC (Staphylococcus aureus [16]) [µg/mL] | MIC (Staphylococcus aureus [17]) [µg/mL] | zone of inhibition at 300 µg/disc (Candida albicans [18]) [mm] | zone of inhibition at 300 µg/disc (Staphylococcus aureus [20]) [mm] | zone of inhibition at 300 µg/disc [21] [mm] | also measured
1 | CC1=C(C(=O)O)N2C(=O)[C@@H](NC(=O)[C@H](N)c3ccccc3)[C@H]2SC1 [CEPHALEXIN ANHYDROUS] | 8 (≈ 23 µM) | ≤ 1 | 128 (≈ 368 µM) | 64 (≈ 184 µM) | ≤ 1 | 64 (≈ 184 µM) | 64 (≈ 184 µM) | ≤ 1 | 4 (≈ 11.5 µM) | 2 (≈ 5.76 µM) | 128 (≈ 368 µM) | > 128 | 64 (≈ 184 µM) | 64 (≈ 184 µM) | > 128 | 2 (≈ 5.76 µM) | > 128 | – | – | – | –
2 | O=C1NC(=S)CS1 | 32 (≈ 240 µM) | 8 (≈ 60.1 µM) | 64 (≈ 480 µM) | 64 (≈ 480 µM) | 4 (≈ 30 µM) | 32 (≈ 240 µM) | 32 (≈ 240 µM) | 4 (≈ 30 µM) | 32 (≈ 240 µM) | 64 (≈ 480 µM) | 64 (≈ 480 µM) | 32 (≈ 240 µM) | 32 (≈ 240 µM) | 32 (≈ 240 µM) | 32 (≈ 240 µM) | 32 (≈ 240 µM) | 32 (≈ 240 µM) | 19 | 19 | 18 | MIC (Candida albicans [19]): 8 µg/mL (≈ 60.1 µM); zone of inhibition at 300 µg/disc (Pseudomonas aeruginosa): < 7 mm; zone of inhibition at 300 µg/disc (Serratia marcescens): < 7 mm; zone of inhibition at 300 µg/disc (Micrococcus luteus [22]): 26 mm; zone of inhibition at 300 µg/disc (Bacillus subtilis [23]): 21 mm; zone of inhibition at 300 µg/disc (Escherichia coli): < 7 mm; zone of inhibition at 300 µg/disc (Enterococcus faecalis [24]): 22 mm
3 | O=C1CSC(=O)N1 [THIAZOLIDINEDIONE] | – | – | – | – | – | – | – | – | – | – | – | – | – | – | – | – | – | < 7 | < 7 | < 7 | zone of inhibition at 300 µg/disc (Pseudomonas aeruginosa): < 7 mm; zone of inhibition at 300 µg/disc (Serratia marcescens): < 7 mm; zone of inhibition at 300 µg/disc (Micrococcus luteus [22]): < 7 mm; zone of inhibition at 300 µg/disc (Bacillus subtilis [23]): < 7 mm; zone of inhibition at 300 µg/disc (Escherichia coli): < 7 mm; zone of inhibition at 300 µg/disc (Enterococcus faecalis [24]): < 7 mm
4 | O=C1NC(=S)/C(=C/c2ccc(Cl)cc2)S1 | 2 (≈ 7.82 µM) | 4 (≈ 15.6 µM) | 4 (≈ 15.6 µM) | 32 (≈ 125 µM) | 16 (≈ 62.6 µM) | 16 (≈ 62.6 µM) | 16 (≈ 62.6 µM) | 32 (≈ 125 µM) | 2 (≈ 7.82 µM) | 2 (≈ 7.82 µM) | 4 (≈ 15.6 µM) | 32 (≈ 125 µM) | 16 (≈ 62.6 µM) | 16 (≈ 62.6 µM) | 2 (≈ 7.82 µM) | 8 (≈ 31.3 µM) | 2 (≈ 7.82 µM) | 12 | 27 | 20 | inhibition of growth at 10 µg/mL (HEp-2 [25]): 22.2%; MIC (Candida albicans [19]): 64 µg/mL (≈ 250 µM); inhibition of growth at 5 µg/mL (NCI-H292 [26]): 35.8%; zone of inhibition at 300 µg/disc (Pseudomonas aeruginosa): < 7 mm; zone of inhibition at 300 µg/disc (Serratia marcescens): < 7 mm; inhibition of growth at 10 µg/mL (NCI-H292 [27]): 41.4%; zone of inhibition at 300 µg/disc (Micrococcus luteus [22]): 25 mm; inhibition of growth at 1.25 µg/mL (NCI-H292 [28]): 10%; zone of inhibition at 300 µg/disc (Bacillus subtilis [23]): 22 mm; zone of inhibition at 300 µg/disc (Escherichia coli): < 7 mm; inhibition of growth at 5 µg/mL (HEp-2 [29]): 16.1%; inhibition of growth at 2.5 µg/mL (NCI-H292 [30]): 28.6%; inhibition of growth at 1.25 µg/mL (HEp-2 [31]): 0.92%; zone of inhibition at 300 µg/disc (Enterococcus faecalis [24]): 17 mm
